From PubChem
The list is not random: actives were taken first. Their share in the collection is about 2.3%.
MPTP inh: permeability transition pore inhibition; inhibition, % at 10 µM; isolated mouse mitochondria, Ca2+ swelling absorbance, 30 min; actives 1.4% (n = 360,000); AID 602449;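 active = inhibition of 50% or more, scaled per plate between neutral and stimulator controls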
SKN-1 inh: blocks SKN-1 activity in C. elegans. C. elegans VP596 Pgst-4::GFP/RFP ratio, acrylamide-induced, 24 h. inhibition, % at 21.8 µM. actives 0.49% (n = 360,000). AID 624304;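 active = interference check ratio from 0.5 to 1.5 plus GFP to RFP signal ratio inhibition reaching or exceeding a fixed threshold, cut at about 30% in these data, passing the limit was not always enough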
ATG4B inh: blocks human ATG4B protease cleavage of LC3 substrate; ATG4B cleavage of LC3-PLA2, NBD-HPC fluorescence, 1 h; inhibition, % at 8.33 µM; actives 0.51% (n = 340,000); in the data active = inhibition above about 40%
Target sequence (Q9Y4P1 whole entry, looked up): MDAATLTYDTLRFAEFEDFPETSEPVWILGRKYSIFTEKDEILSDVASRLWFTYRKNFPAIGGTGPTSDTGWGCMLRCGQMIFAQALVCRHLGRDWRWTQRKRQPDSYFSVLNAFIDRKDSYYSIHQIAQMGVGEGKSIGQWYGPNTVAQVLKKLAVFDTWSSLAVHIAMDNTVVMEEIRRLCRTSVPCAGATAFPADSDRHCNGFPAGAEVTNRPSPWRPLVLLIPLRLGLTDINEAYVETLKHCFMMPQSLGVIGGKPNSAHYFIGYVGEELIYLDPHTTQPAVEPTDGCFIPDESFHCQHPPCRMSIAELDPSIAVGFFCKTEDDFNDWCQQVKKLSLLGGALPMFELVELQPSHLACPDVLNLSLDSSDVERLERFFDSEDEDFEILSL
MT1-MMP act inh: inhibitors of human MT1-MMP activation; actives 0.061% (n = 360,000); GFP/RFP ratio change, % at 20 µM; HT1080 RFP-PRO-GFP cells, GFP/RFP ratio fluorescence, overnight; percent of plate control window, DMSO zero; P50281;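 active = GFP/RFP ratio change of at least 30% with cell ATP level not reduced by more than half and red fluorescence within 50% of control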
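Assay system: HT1080 RFP-PRO-GFP cells | Dosing: 20 µM single dose, 1% DMSO | Incubation: Cells overnight before dosing, compound overnight, 37 °C, 5% CO2 | Evaluation: GFP/RFP fluorescence ratio | Control set: DMSO-only wells and HT1080 RFP-L50D-GFP cell wells as references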
ATG4B confirm: confirmation of human ATG4B inhibitors; ATG4B protease fluorescent substrate cleavage assay; shares compounds with ATG4B inh; actives 92% (n = 320); inhibition, % at 8.33 µM; in the data active = inhibition above about 39%
PLA2 counter: inhibits human PLA2, flagging false ATG4B inhibitors | shares compounds with ATG4B inh | purified PLA2, NBD-C6-HPC fluorescence, 45 min | inhibition, % at 8.33 µM | actives 66% (n = 1,600) | AID 588402; in the data active = inhibition above about 50%
Target sequence (P04054 whole entry, looked up): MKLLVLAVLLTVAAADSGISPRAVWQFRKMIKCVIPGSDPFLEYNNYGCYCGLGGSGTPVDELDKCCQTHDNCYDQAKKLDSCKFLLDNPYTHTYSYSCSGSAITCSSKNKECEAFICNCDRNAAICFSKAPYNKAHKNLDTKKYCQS
MPTP counter: membrane potential counter-screen of mitochondrial pore inhibitors; isolated mitochondria, Rhodamine 123 fluorescence; shares compounds with MPTP inh; actives 78% (n = 5,000); inhibition, % at 10 µM; in the data active = inhibition above about 22%
MPTP abs DR: dose response confirmation of mitochondrial permeability transition pore inhibitors; shares compounds with MPTP inh; isolated mitochondria swelling, absorbance; IC50, µM; actives 58% (n = 780); AID 651561; in the data active = IC50 below about 20 µM
MPTP cs DR: MPTP inhibitor counter-screen activity, dose response. shares compounds with MPTP inh. isolated mitochondria counterscreen, fluorescence read-out. IC50, µM. actives 49% (n = 780); in the data active = IC50 below about 80 µM
Each line names hits and unclear results; the compound was inactive in the other large screens (follow-up assays come after a bar, where shown).

Cc1ccccc1NC(=S)NCCSc1ccc(Cl)cc1	MPTP inh 92, ATG4B inh 45 | PLA2 counter 51 | MPTP counter 86
O=C(NCc1cccc(C(F)(F)F)c1)c1cc(Cl)cc(Cl)c1	MPTP inh 100.1, ATG4B inh 51.7 | ATG4B confirm 60.3 | PLA2 counter inactive | MPTP counter 88.2
Cc1ccc(S(=O)(=O)N2C(=O)CCC2C(=O)N2CCCCC2)cc1 (stereo not drawn)	none
Cc1c(Cl)cccc1NC(=S)N1CCCN(Cc2ccccc2F)C1	MPTP inh 68.7, ATG4B inh 63.7 | PLA2 counter 56.3 | MPTP counter 73.8
COc1ccc(-c2csc(NC(=O)c3ccccc3NS(=O)(=O)c3ccc(F)c(F)c3)n2)cc1	MPTP inh 92, ATG4B inh 69 | PLA2 counter 80 | MPTP counter inactive
O=C(Cn1cccn1)N1CCCC(N2CCN(c3ccccc3F)CC2)C1 (stereo not drawn)	none
CC(C)(C)c1ccc(OCc2ccc(C(=O)N/N=C3\CC4CC=CC34)cc2)cc1 (stereo not drawn)	MPTP inh 54.7, ATG4B inh 48.8 | PLA2 counter 55.6 | MPTP counter inactive | MPTP abs DR inactive | MPTP cs DR 25.3
Cc1ccc2nc(SCC(=O)N3CCN(c4ccccc4)CC3)[nH]c2c1	none
FC(F)(F)c1cccc(NC(=S)NCc2ccccc2)c1	MPTP inh 105.8, ATG4B inh 59.4 | PLA2 counter 61.8 | MPTP counter 114.5
CS(=O)(=O)c1ccccc1C(=O)Nc1ccccc1Cc1ccccc1	none
Cc1ccc(N=Cc2cc(Cc3ccccc3Cl)cc([N+](=O)[O-])c2O)c(O)c1	MPTP inh 84.4, ATG4B inh 91.6 | PLA2 counter 79.1 | MPTP counter 53.4
O=C(CSc1nc(-c2ccco2)cc(C(F)(F)F)n1)NN1CCOCC1	none
CSc1ccccc1NC(=O)CN(C)C(=O)c1ccc(-n2cccn2)cc1	none
CC(C)[C@H](NC(=O)N1CC(=O)Nc2ccccc21)C(=O)N[C@@H](C(=O)O)c1ccccc1	none
O=C(N[C@H](Cc1ccc(Cl)cc1)C(=O)O)OCC1c2ccccc2-c2ccccc21	ATG4B inh 78.5 | PLA2 counter 86.3
Cc1ccc(C)c(Oc2cc(NC(=O)CCCn3nc(C)c([N+](=O)[O-])c3C)cc([N+](=O)[O-])c2)c1	MPTP inh 94, ATG4B inh 65 | PLA2 counter 64 | MPTP counter 75
O=C(NNc1cc(C(F)(F)F)nc2ccccc12)Nc1cccc(Cl)c1	MPTP inh 67.2, ATG4B inh 85.3 | PLA2 counter 84.7 | MPTP counter 70.4
Cc1cc(C)c2cc(C#N)c(N3CCCN(C(=S)NCCCN(C)C)CC3)nc2c1	none
COCCN(CCOC)Cc1cc(=O)oc2cc(OC)ccc12	none (no result: ATG4B inh)
COc1ccc(CNc2cccnc2)c(OC)c1OC	none
[O-]/[N+](=C/c1ccco1)c1ccccc1	none
CCOc1ccc(NC(=O)Nc2ccc(Br)cn2)cc1	none
C/C(=N/NC(=O)c1cc2ccccc2cc1O)C1C(=O)c2ccccc2C1=O	MPTP inh 86, ATG4B inh 49 | ATG4B confirm 73 | PLA2 counter inactive | MPTP counter inactive
CCOC(=O)[C@H]1[C@H]2COc3cc(OC)ccc3[C@@H]2N2C(=O)CN(Cc3ccc(OC)cc3)C(=O)[C@@]12C	none (no result: MT1-MMP act inh)
CCc1ccccc1NC(=S)NCCSc1ccc(Cl)cc1	MPTP inh 94, ATG4B inh 66 | PLA2 counter 80 | MPTP counter 94
Fc1ccc(CCNC(=S)Nc2ccc(F)c(Cl)c2)cc1	MPTP inh 103, ATG4B inh 44 | ATG4B confirm 58 | PLA2 counter inactive | MPTP counter 95
S=C(NCCc1ccc(Cl)cc1)NCc1ccco1	none
COc1cc(CCc2ccccc2)c(C(=O)O)c(O)c1CC=C(C)C	MPTP inh 93.3, ATG4B inh 75.3 | PLA2 counter 86.5 | MPTP counter 68.9
CCN(CC)C(=O)c1cccc(-c2csc(C(C)(O)c3ccc(F)c(F)c3)n2)c1 (stereo not drawn)	none (no result: ATG4B inh)
CC(C)S(=O)(=O)C1=NSC2=NC(=O)/C(=C\c3ccc(-c4ccccc4)o3)C(=N)N21	MPTP inh 105.8, ATG4B inh 58.8 | PLA2 counter 55.6 | MPTP counter 68.4
OC(c1cc(-c2cccc(Cl)c2)nc2ccccc12)C1CCCCN1 (stereo not drawn)	MPTP inh 81.6, ATG4B inh 42.5 | PLA2 counter 65.8 | MPTP counter inactive | MPTP abs DR 3.56 | MPTP cs DR 29
Cc1[nH]n(-c2ccccc2)c(=O)c1-c1ccccc1	none
Cc1ccc(F)cc1CNC(=O)c1cc(COc2ccc3ncccc3c2)on1	MPTP inh 95.0, ATG4B inh 61.1 | PLA2 counter 67.6 | MPTP counter 105.2
Cc1ccc(S(=O)(=O)Nc2ccccc2C(=O)Nc2nc(-c3ccc(F)cc3)cs2)cc1	MPTP inh 70, ATG4B inh 47 | PLA2 counter 60 | MPTP counter inactive
CC(=O)c1cccc(NC(=O)C2Cc3c(-c4ccc(Cl)cc4)ccnc3O2)c1 (stereo not drawn)	none (no result: ATG4B inh)
Cc1cc(C)c(OCC(=O)Nc2cccc(NC(=O)c3ccco3)c2)c(Br)c1	ATG4B inh 60 | PLA2 counter 63
Cc1ccc2nc3c(c(Nc4ccc5c(c4)OCCO5)c2c1)CCC3	MPTP inh 53.7, ATG4B inh 42.0 | ATG4B confirm 64.7 | PLA2 counter inactive | MPTP counter 75.7
FC(F)(F)c1cccc(CNC(=S)Nc2ccccc2)c1	MPTP inh 82.1, ATG4B inh 48.6 | PLA2 counter 60.5 | MPTP counter 94.8
CCc1ccc(NC(=O)CN2CCCN(S(=O)(=O)c3ccc(F)cc3)CC2)cc1	none
N#C/C(=N\Nc1cccc([N+](=O)[O-])c1)C(=O)c1ccc(Br)cc1	MPTP inh 92.6, ATG4B inh 57.1 | PLA2 counter 80.1 | MPTP counter 40.6
CCCN(CC(=O)Nc1ccccc1OC)C(=O)CCNC(=O)c1ccccc1OC	none
O=[N+]([O-])c1ccc(Nc2c3ccccc3nc3ccccc23)cc1	MPTP inh 79.6, ATG4B inh 58.3 | PLA2 counter 59.7 | MPTP counter 77.2
